Our source for the Ki, EC50 and Max response values is ChEMBL document CHEMBL1133511, “Contribution of the adenine base to the activity of adenophostin A investigated using a base replacement strategy” (J Med Chem, 2000).

Experiment [1] in a line: Tested for equilibrium competition binding to InsP3 receptor in hepatic membranes using 1.3-1.8 nM [3H]Ins(1,4,5)P3 as the radioligand. It counts as functional, cell membranes, Rattus norvegicus, Liver, Membrane. In outline: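 Rat liver membranes (perfused, homogenized, Percoll-purified), 0.1 mg protein/tube in 50 mM Tris, 1 mM EDTA, pH 8.3, incubated 5 min at 4 °C with [3H]Ins(1,4,5)P3 plus competing ligand; bound separated by centrifugation (20000g, 5 min), counted by scintillation. Kd and Hill coefficient from equilibrium competition; means ± SEM of 4 independent experiments.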

The species named for experiment [2] is Rattus norvegicus. Briefly: Tested for concentration of ligand causing half maximal response of Calcium ion release from permeabilised hepatocytes. Format: functional. The note with it: Hepatocyte. Put shortly:
(§1)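 Permeabilized rat hepatocytes loaded to steady state with 45Ca2+ (5 min, 37 °C) in cytosol-like medium (140 mM KCl, 20 mM NaCl, 2 mM MgCl2, 1 mM EGTA, 300 µM CaCl2, 20 mM Pipes, pH 7.0) with 1.5 mM ATP, creatine phosphate/kinase, 10 µM FCCP; 1.25 µM thapsigargin added, 30 s later agonist for 60 s; store 45Ca2+ by rapid filtration. Four-parameter logistic fit; means ± SEM, 6-15 experiments.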

The species named for experiment [3] is Rattus norvegicus. The experiment is described as follows: Tested for percentage of intracellular calcium ion stores released in rat hepatocytes. It counts as functional, Hepatocyte. Put shortly:
as §1

Broadly, the Ki is the equilibrium dissociation constant of an inhibitor or competing ligand from its target. Read a low Ki as a stronger hold on the target. A word on the EC50: it is the concentration at which the effect is half-maximal. In turn, `Nc1ncnc2c1ncn2[C@@H]1O[C@H](CO)[C@@H](O[C@H]2O[C@@H](CO)[C@@H](OP(=O)(O)O)[C@H](OP(=O)(O)O)[C@@H]2O)[C@H]1OP(=O)(O)O` returned a Ki in experiment [1] of 0.45 nM. Besides, the EC50 in the experiment listed under Rattus norvegicus [2] stood at 14 nM. Also, the Max response in the experiment filed under Rattus norvegicus [3] is on record as 51%.
The corresponding values for `O=P(O)(O)O[C@@H]1[C@H](O)[C@@H](O[C@H]2[C@@H](OP(=O)(O)O)[C@H](n3ccnc3)O[C@@H]2CO)O[C@@H](CO)[C@H]1OP(=O)(O)O` are 2.19 nM, 108 nM and 57%.
`O=P(O)(O)O[C@@H]1[C@H](O)[C@@H](O[C@H]2[C@@H](OP(=O)(O)O)[C@H](n3cnc4cncnc43)O[C@@H]2CO)O[C@@H](CO)[C@H]1OP(=O)(O)O` [PURINOPHOSTIN] gave an inhibition constant Ki in experiment [1] of 0.8 nM. In addition, the EC50 in the experiment filed under Rattus norvegicus [2] was found to be 18 nM. The Max response in the experiment listed under Rattus norvegicus [3] worked out at 52%.
In turn, `O=P(O)(O)O[C@@H]1[C@H](O)[C@@H](O)[C@@H](OP(=O)(O)O)[C@H](OP(=O)(O)O)[C@@H]1O` came in with an inhibition constant Ki in experiment [1] of 2.72 nM. Also, the EC50 in the experiment listed under Rattus norvegicus [2] amounted to 119 nM. Moreover, the Max response in the experiment filed under Rattus norvegicus [3] is 55%.
